Measurements reported in ChEMBL document CHEMBL1144933, “Novel bioactive and stable neurotensin peptide analogues capable of delivering radiopharmaceuticals and molecular beacons to tumors” (J Med Chem, 2003).
*1 amine or outer side, *2 acyl side, *3 side chain or, on linkers, in order; H or OH if unused. Where a SMILES comes first, the peptide text is derived from it. [ ]: non-standard residue; d: D form. The star is where a group is joined. Gly(1-amidinopiperidin-4-yl) = N=C(N)N1CCC([C@H](N)C(=O)O)CC1; Ala(1-amidino-4-piperidyl) = N=C(N)N1CCC(C[C@H](N)C(=O)O)CC1; DTPA = O=C(O)CN(CCN(CC(=O)O)CC(=O)O)CCN(CC(=O)O)CC(=O)*; Gly(piperidin-4-yl) = N[C@H](C(=O)O)C1CCNCC1; X1 = NCC1CCC(C[C@H](N[*:1])C(=O)[*:2])CC1; Tle = CC(C)(C)[C@H](N)C(=O)O

What was measured:
[1] = biological target: Neurotensin receptor type 1 (Homo sapiens, UniProt P30989); assay: Binding affinity towards neurotensin receptor in membranes prepared from HT-29 cell line, relative to [111In]-labeled neurotensin peptide
[2] = system: Mus musculus; assay: Biodistribution of [111In]DTPA-NT in HT-29 tumor implanted SCID mice kidneys at 1 h postinjection; format: ADME, organism-based, Kidney; settings: in vivo
How it was run: (§1)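 Male SCID mice bore HT29 xenografts from 1 × 10^6 cells given s.c. in both rear flanks. Tumours reached about 0.3 g by day 14. Under Metofane anaesthesia, mice received 20 μL (10 μCi) of 111In-DTPA-NT analogue (1400 Ci/mmol) via the jugular vein. Groups of n = 3 were killed by cervical dislocation at 1 and 4 h. Blood and tissues were gamma-counted and reported as %ID/g ± SE.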

[3] = system: Mus musculus; assay: Biodistribution of [111In]-DTPA-NT in HT-29 tumor implanted SCID mice tumor at 4 hr postinjection; format: ADME, organism-based; settings: in vivo; how it was run: as §1
[4] = system: Mus musculus; assay: Biodistribution of [111In]DTPA-NT in HT-29 tumor implanted SCID mice tumor at 1 h postinjection; format: ADME, organism-based; settings: in vivo; how it was run: as §1
[5] = system: Mus musculus; assay: Biodistribution of [111In]DTPA-NT in HT-29 tumor implanted SCID mice muscle at 1 h postinjection; format: ADME, organism-based, Muscle tissue; settings: in vivo; how it was run: as §1
[6] = system: Mus musculus; assay: Biodistribution of [111In]-DTPA-NT in HT-29 tumor implanted SCID mice pancreas at 4 hr postinjection LSA administration; format: ADME, organism-based; settings: in vivo
How it was run: (§2)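 Receptor-blocking (low specific activity) arm in male SCID mice with s.c. HT29 flank xenografts of about 0.3 g. Two animals received the same activity (10 μCi, jugular vein) diluted with cold NT to 0.5 Ci/mmol. Tissues were collected after cervical dislocation, radioassayed, and expressed as %ID/g.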

[7] = system: Mus musculus; assay: Biodistribution of [111In]-DTPA-NT in HT-29 tumor implanted SCID mice pancreas at 4 h postinjection; format: ADME, organism-based; settings: in vivo; how it was run: as §1
[8] = system: Mus musculus; assay: Biodistribution of [111In]-DTPA-NT in HT-29 tumor implanted SCID mice spleen at 4 hr postinjection LSA administration; format: ADME, organism-based; settings: in vivo; how it was run: as §2
[9] = system: Mus musculus; assay: Biodistribution of [111In]-DTPA-NT in HT-29 tumor implanted SCID mice muscle at 4 hr postinjection LSA administration; format: ADME, organism-based, Muscle tissue; settings: in vivo; how it was run: as §2
[10] = system: Mus musculus; assay: Biodistribution of [111In]-DTPA-NT in HT-29 tumor implanted SCID mice kidneys at 4 hr postinjection LSA administration; format: ADME, organism-based, Kidney; settings: in vivo; how it was run: as §2
[11] = system: Mus musculus; assay: Biodistribution of [111In]DTPA-NT in HT-29 tumor implanted SCID mice pancreas at 1 h postinjection; format: ADME, organism-based; settings: in vivo; how it was run: as §1
[12] = system: Mus musculus; assay: Biodistribution of [111In]DTPA-NT in HT-29 tumor implanted SCID mice liver at 1 h postinjection; format: ADME, organism-based; settings: in vivo; how it was run: as §1
[13] = system: Mus musculus; assay: Biodistribution of [111In]DTPA-NT in HT-29 tumor implanted SCID mice blood at 1 h postinjection; format: ADME, organism-based; settings: in vivo; how it was run: as §1
[14] = system: Mus musculus; assay: Biodistribution of [111In]DTPA-NT in HT-29 tumor implanted SCID mice spleen at 4 h postinjection; format: ADME, organism-based; settings: in vivo; how it was run: as §1
[15] = system: Mus musculus; assay: Biodistribution of [111In]DTPA-NT in HT-29 tumor implanted SCID mice kidneys at 4 h postinjection; format: ADME, organism-based, Kidney; settings: in vivo; how it was run: as §1
[16] = system: Mus musculus; assay: Biodistribution of [111In]DTPA-NT in HT-29 tumor implanted SCID mice liver at 4 h postinjection; format: ADME, organism-based; settings: in vivo; how it was run: as §1
[17] = system: Mus musculus; assay: Biodistribution of [111In]DTPA-NT in HT-29 tumor implanted SCID mice tumor at 4 h postinjection LSA administration; format: ADME, organism-based; settings: in vivo; how it was run: as §2
[18] = system: Mus musculus; assay: Biodistribution of [111In]-DTPA-NT in HT-29 tumor implanted SCID mice spleen at 1 hr postinjection; format: ADME, organism-based; settings: in vivo; how it was run: as §1
[19] = system: Mus musculus; assay: Biodistribution of [111In]DTPA-NT in HT-29 tumor implanted SCID mice muscle at 4 h postinjection; format: ADME, organism-based, Muscle tissue; settings: in vivo; how it was run: as §1
[20] = system: Mus musculus; assay: Biodistribution of [111In]-DTPA-NT in HT-29 tumor implanted SCID mice liver at 4 hr postinjection LSA administration; format: ADME, organism-based; settings: in vivo; how it was run: as §2
[21] = system: Mus musculus; assay: Biodistribution of [111In]-DTPA-NT in HT-29 tumor implanted SCID mice blood at 4 hr postinjection LSA administration; format: ADME, organism-based; settings: in vivo; how it was run: as §2
[22] = system: Mus musculus; assay: Biodistribution of [111In]DTPA-NT in HT-29 tumor implanted SCID mice blood at 4 h postinjection; format: ADME, organism-based; settings: in vivo; how it was run: as §1

Chain of Neurotensin receptor type 1 (P30989 whole entry): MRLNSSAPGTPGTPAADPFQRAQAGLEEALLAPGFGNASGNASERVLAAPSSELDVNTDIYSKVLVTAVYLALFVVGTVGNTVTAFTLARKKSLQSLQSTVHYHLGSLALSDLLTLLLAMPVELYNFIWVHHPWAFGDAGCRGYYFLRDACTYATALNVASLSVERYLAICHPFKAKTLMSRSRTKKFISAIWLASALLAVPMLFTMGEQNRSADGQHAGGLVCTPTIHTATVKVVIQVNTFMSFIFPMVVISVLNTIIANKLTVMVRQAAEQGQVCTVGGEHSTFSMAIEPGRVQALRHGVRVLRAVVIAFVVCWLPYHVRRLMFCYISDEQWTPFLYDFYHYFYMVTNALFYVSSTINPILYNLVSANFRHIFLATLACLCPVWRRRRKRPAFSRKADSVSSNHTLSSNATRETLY

`CC(C)C[C@H](NC(=O)[C@@H](NC(=O)[C@H](Cc1ccc(O)cc1)NC(=O)[C@@H]1CCCN1C(=O)[C@H](CCCNC(=N)N)NC(=O)[C@@H](NC(=O)[C@H](CCCN=C(N)N)NC(=O)[C@@H]1CCN1C(=O)[C@@H](CCCCN)NC(=O)CN(CCN(CCN(CC(=O)O)CC(=O)O)CC(=O)O)CC(=O)O)C1CCN(C(=N)N)CC1)C(C)(C)C)C(=O)O` showed an IC50 [1] of 11.5 nM.
Molecule `CC(C)C[C@H](NC(=O)[C@@H](NC(=O)[C@H](Cc1ccc(O)cc1)NC(=O)[C@@H]1CCCN1C(=O)[C@H](CCCN=C(N)N)NC(=O)[C@@H](NC(=O)[C@@H]1CCCN1C(=O)[C@H](CC1CCC(CN)CC1)NC(=O)CN(CCN(CCN(CC(=O)O)CC(=O)O)CC(=O)O)CC(=O)O)C1CCN(C(=N)N)CC1)C(C)(C)C)C(=O)O` (stereo partly drawn) ({DTPA}-[X1]P[Gly(1-amidinopiperidin-4-yl)]RPY[Tle]L-OH) has an IC50 [1] of 0.3 nM.
For `CC(C)C[C@H](NC(=O)[C@@H](NC(=O)[C@@H](Cc1ccc(O)cc1)NC(=O)[C@@H]1CCCN1C(=O)[C@H](CCCN=C(N)N)NC(=O)[C@@H](NC(=O)[C@@H]1CCCN1C(=O)[C@@H](CCCCN)NC(=O)CN(CCN(CCN(CC(=O)O)CC(=O)O)CC(=O)O)CC(=O)O)C1CCN(C(=N)N)CC1)C(C)(C)C)C(=O)O`, the IC50 ([1]; ht-29) was 0.6 nM.
Molecule `CC(C)C[C@H](NC(=O)[C@@H](NC(=O)[C@H](Cc1ccc(O)cc1)NC(=O)[C@@H]1CCCN1C(=O)[C@H](CCCN=C(N)N)NC(=O)[C@@H](NC(=O)[C@@H]1CCCN1C(=O)[C@@H](NC(=O)CN(CCN(CCN(CC(=O)O)CC(=O)O)CC(=O)O)CC(=O)O)C1CCNCC1)C1CCN(C(=N)N)CC1)C(C)(C)C)C(=O)O` ({DTPA}-[Gly(piperidin-4-yl)]P[Gly(1-amidinopiperidin-4-yl)]RPY[Tle]L-OH) has an ID/g tissue [2] of 6.141%, an ID/g tissue [3] of 2.177% and an ID/g tissue [4] of 2.831%. It also gave an ID/g tissue [5] of 0.092%, an ID/g tissue [6] of 0.051% and an ID/g tissue [7] of 0.03%. The ID/g tissue [8] was 0.088%, the ID/g tissue [9] was 0.03% and the ID/g tissue [10] was 5.725%. It also gave an ID/g tissue [11] of 0.152%, an ID/g tissue [12] of 0.203% and an ID/g tissue [13] of 0.416%. It also gave an ID/g tissue [14] of 0.085%, an ID/g tissue [15] of 4.841% and an IC50 [1] of 0.3 nM. For the same molecule, the ID/g tissue [16] was 0.133%, the ID/g tissue [17] was 0.263% and the ID/g tissue [18] was 0.18%. For the same molecule, the ID/g tissue [19] was 0.021%, the ID/g tissue [20] was 0.168% and the ID/g tissue [21] was 0.027%. For the same molecule, the ID/g tissue [22] was 0.03%.
`CC(C)C[C@H](NC(=O)[C@@H](NC(=O)[C@H](Cc1cccc(O)c1)NC(=O)[C@@H]1CCCN1C(=O)[C@H](CCCN=C(N)N)NC(=O)[C@@H](NC(=O)[C@@H]1CCCN1C(=O)[C@@H](CCCCN)NC(=O)CN(CCN(CCN(CC(=O)O)CC(=O)O)CC(=O)O)CC(=O)O)C1CCN(C(=N)N)CC1)C(C)(C)C)C(=O)O` showed an IC50 ([1]; ht-29) of 106 nM.
`CC[C@H](C)[C@H](NC(=O)[C@H](Cc1ccc(O)cc1)NC(=O)[C@@H]1CCCN1C(=O)[C@H](CCCN=C(N)N)NC(=O)[C@H](Cc1ccc(NC(=N)N)cc1)NC(=O)[C@@H]1CCCN1C(=O)[C@@H](CCCCN)NC(=O)CN(CCN(CCN(CC(=O)O)CC(=O)O)CC(=O)O)CC(=O)O)C(=O)N[C@@H](CC(C)C)C(=O)O` gave an IC50 [1] of 0.5 nM.
`CC(C)C[C@H](NC(=O)[C@@H](NC(=O)[C@H](Cc1ccc(O)cc1)NC(=O)[C@@H]1CCCN1C(=O)[C@H](CCCNC(=N)N)NC(=O)[C@H](CC1CCN(C(=N)N)CC1)NC(=O)[C@@H]1CCCN1C(=O)[C@@H](CCCCN)NC(=O)CN(CCN(CCN(CC(=O)O)CC(=O)O)CC(=O)O)CC(=O)O)C(C)(C)C)C(=O)O` ({DTPA}-[dK]P[Ala(1-amidino-4-piperidyl)]RPY[Tle]L-OH) was tested, and the IC50 [1] was 2.5 nM.
`CC(C)(C)[C@H](NC(=O)[C@H](Cc1ccc(O)cc1)NC(=O)[C@@H]1CCCN1C(=O)[C@H](CCCNC(=N)N)NC(=O)[C@@H](NC(=O)[C@@H]1CCCN1C(=O)[C@@H](CCCCN)NC(=O)CN(CCN(CCN(CC(=O)O)CC(=O)O)CC(=O)O)CC(=O)O)C1CCN(C(=N)N)CC1)C(=O)N[C@@H](CC1CCCC1)C(=O)O` was tested, and the IC50 [1] was 42.4 nM.
